Bioassay records as filed in PubChem.
MBD2 DNA inh = blocks human MBD2 binding to methylated DNA. Q9UBB5. TR-FRET, MBD2 binding to methylated oligonucleotide. inhibition, % at 4.4 µM. actives 0.31% (n = 370,000); in the data active means inhibition above about 13%
Target sequence (Q9UBB5 whole entry, looked up): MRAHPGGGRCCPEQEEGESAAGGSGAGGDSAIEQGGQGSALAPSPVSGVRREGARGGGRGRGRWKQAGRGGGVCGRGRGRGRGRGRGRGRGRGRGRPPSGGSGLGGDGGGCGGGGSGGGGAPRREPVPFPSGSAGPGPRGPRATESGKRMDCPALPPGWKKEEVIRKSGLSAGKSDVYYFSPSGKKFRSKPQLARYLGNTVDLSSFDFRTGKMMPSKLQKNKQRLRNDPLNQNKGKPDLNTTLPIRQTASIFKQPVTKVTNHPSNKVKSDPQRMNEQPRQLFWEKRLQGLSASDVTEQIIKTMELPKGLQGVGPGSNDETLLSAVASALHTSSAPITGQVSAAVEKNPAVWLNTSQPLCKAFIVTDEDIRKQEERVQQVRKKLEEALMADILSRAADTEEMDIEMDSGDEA
LEDGF integ inh = blocks HIV-1 LEDGF/p75-dependent DNA integration; TR-FRET IN-LEDGF/p75 DNA integration, Eu/Cy5; inhibition, % at 3.7 µM; actives 0.64% (n = 370,000);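 active means inhibition above the screen-wide mean plus 3 SD, cut at about 13% in these data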;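 further: signal is the Cy5 over europium emission ratio at 671 and 618 nm; 0% = plate median of compound wells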
RBBP9 inhibitor = human RBBP9 hydrolase inhibition; recombinant RBBP9, FP-Rh probe fluorescence polarization; actives 0.2% (n = 220,000); inhibition, % at 7.94 µM; O75884; AID 1515;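 active means inhibition above the campaign mean of all tested compounds plus 3 SD, cut at about 14% in these data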;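 further: plate controls were DMSO wells with RBBP9 for no effect and wells lacking RBBP9 protein for full effect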
Target sequence (O75884 whole entry, looked up): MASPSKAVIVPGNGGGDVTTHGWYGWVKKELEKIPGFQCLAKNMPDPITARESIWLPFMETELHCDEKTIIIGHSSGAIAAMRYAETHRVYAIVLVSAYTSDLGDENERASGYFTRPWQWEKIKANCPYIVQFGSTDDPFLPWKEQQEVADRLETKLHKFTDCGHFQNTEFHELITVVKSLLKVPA
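system = RBBP9 protein | input = RBBP9 at 2.5 µM in dispensed solution, before mixing | measured by = fluorescence polarization (mP), excitation 525 nm, emission 598 nm | incubation = enzyme-compound preincubation 30 min, then probe labeling 45 min, 25 °C | buffer or medium = Tris-NaCl-Pluronic buffer, pH 8.0 | compound = single dose 7.94 µM | also added = FP-Rh probe, 375 nM dispensing solution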
UHRF1 MBD2 ctr = UHRF1 methyl-DNA binding inhibition; actives 0.75% (n = 370,000); inhibition, % at 4.4 µM; UHRF1 binding to methylated oligo, TR-FRET; in the data active means inhibition above about 21%;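 further: UHRF1 SRA domain binding a hemimethylated CpG hairpin DNA probe; 0% = median of test compound wells and 100% = reference inhibitor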
ABHD5 PLIN5 PPI = ABHD5-PLIN5 protein interaction inhibition; Q00G26+Q8WTS1; Split G. princeps luciferase complementation, luminescence, 4 h; inhibition, % at 4 µM; actives 0.78% (n = 360,000); AID 602281;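 active means inhibition above the mean inhibition across every tested compound plus 3 SD, cut at about 22% in these data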;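 further: 0% = DMSO only wells and the 100% control is not disclosed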
PRMT1 inh = blocks human protein arginine methyltransferase 1. recombinant PRMT1, activity-based probe fluorescence polarization. inhibition, % at 2.79 µM. actives 1.3% (n = 370,000). AID 652257;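 active means inhibition above about 21% made by adding two undisclosed values, limit read from the data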
ABHD5 PLIN5 conf = ABHD5-PLIN5 interaction inhibition, confirmed; shares compounds with ABHD5 PLIN5 PPI; biochemical ABHD5-PLIN5 interaction, luminescence; inhibition, % at 4 µM; actives 67% (n = 2,200); in the data active means inhibition above about 23%;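 further: 0% = DMSO vehicle wells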
HNF4 counter = HNF4 split-luciferase signal hit, counter-screen; HNF4 dimerization, luminescence, biochemical; actives 77% (n = 2,200); shares compounds with ABHD5 PLIN5 PPI; inhibition, % at 4 µM;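 active means mean inhibition across replicate wells exceeding the computed hit threshold, cut at about 13% in these data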;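 further: light from luciferase halves that rejoin when HNF4 fusion proteins dimerize; 0% = DMSO only wells and the 100% control is not given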
* = called active by the depositor; x = no result given; ! = a repeat was not active. An excerpt weighted towards active compounds, which were near 3.1% of everything screened.

SMILES	MBD2 DNA inh	LEDGF integ inh	RBBP9 inhibitor	UHRF1 MBD2 ctr	ABHD5 PLIN5 PPI	PRMT1 inh	ABHD5 PLIN5 conf	HNF4 counter
Cc1[nH]nc(-c2cccnc2)c1N=NN(C)C	-7.3	2.9	x	-4.4	61.7*	2.1	73.1*	78.8*
O=C(O)c1cccc(NC2=C(Cl)C(=O)c3ccccc3C2=O)c1	-10.4	0.7	1.0	-3.2	37.9*	7.8	38.1*	23.9*
Cc1cccc(OCC(C)CN2CCC(C(O)(c3ccccc3)c3ccccc3)CC2)c1 (configuration not stated)	2.8	-5.0	x	2.4	x	-2.1	x	x
O=C(/C=C/c1cccc(Br)c1)c1ccc2c(c1)OCO2	2.6	1.7	x	-2.0	32.9*	-0.5	74.4*	62.7*
COc1ccccc1-c1cc(C(F)(F)F)nc(S(C)(=O)=O)n1	-1.1	0.1	-7.5	-1.1	43.6*	4.6	67.1*	86.5*
Brc1ccccc1Cn1nnc(-c2ccc(N3CCOCC3)cc2)n1	0.9	1.9	x	-0.5	x	-1.1	x	x
CCOc1c(N2CC(C)OC(C)C2)c(=O)c1=O (configuration not stated)	2.0	-2.1	7.0	3.0	-1.2	4.6	x	x
Cc1cc(Sc2nnc(N)s2)c2ccccc2n1	-3.5	-2.4	-1.4	-3.8	23.2*	2.0	38.2*	58.1*
O=S(=O)(O)Sc1ccccc1	3.5	-8.7	x	4.8	-23.9	12.6	x	x
COCC(=O)N(C)[C@H]1C[C@H]2c3[nH]c4c(-c5ccc6c(c5)OCO6)cccc4c3CCN2C(=O)[C@H]1[C@H](C)O	-3.4	2.4	x	-1.4	x	-4.9	x	x
O=C(c1cccc(F)c1)N1CCN(S(=O)(=O)c2ccccc2)CC1	-1.7	-1.1	9.8	0.2	0.0	2.1	x	x
O=C(O)CCN=Cc1c(O)c2ccccc2oc1=O	-3.1	1.1	-2.9	2.0	4.7	0.3	x	x
O=C1/C(=C/c2ccccc2)CN(C(=O)CCN2CCOCC2)C/C1=C\c1ccccc1	6.4	-1.0	x	-0.8	99.5*	-0.7	102.7*	104.6*
O=C(NCc1cccnc1)/C(=C/c1ccc(-c2ccc(Cl)cc2)o1)S(=O)(=O)c1ccccc1	-4.2	-1.3	-4.6	-0.9	79.6*	7.3	97.4*	88.1*
C[C@]12CC[C@@H]3c4ccc(O)cc4CC[C@H]3[C@@H]1CC[C@@H]2O	-4.3	1.4	-10.7	1.5	5.8	3.9	x	x
O=[N+]([O-])c1ccc(N2CCc3ccccc3C2)cc1	-1.7	3.3	x	-2.3	30.8*	1.0	59.9*	58.5*
C=C1C(=O)[C@]23C[C@H]1CC[C@H]2[C@]1(C)[C@@H](O)CC[C@@](C)(C(=O)O)[C@H]1C[C@@H]3O	-8.0	-1.3	x	-0.1	30.7*	4.0	32.6*	88.7*
Cc1ccc(S(=O)(=O)N2CCCC2C(=O)N2CCc3ccccc3C2)cc1C (configuration not stated)	0.9	-1.5	x	5.0	x	5.1	x	x
Cc1ccc(O)c(C(=O)/C=C/c2ccc3c(c2)OCCCO3)c1	8.0	0.8	5.6	4.4	31.7*	6.2	66.0*	45.4*
Cn1c(=O)c2[nH]c(N=NNc3ccccc3F)nc2n(C)c1=O	-4.4	1.8	3.3	1.2	23.9*	0.2	9.1	13.6*
COC1=CC(=O)C(OC)=C(OC)C1=O	-7.4	0.9	x	-6.1	25.8*	2.6	52.0*	73.3*
COc1ccc2c(C)c(Cl)c(=O)oc2c1	3.4	1.9	1.3	-6.3	-1.8	-4.0	x	x
CCNC(=O)COc1ccc(/C=C2\COc3ccccc3C2=O)cc1OC	-3.5	2.4	x	-1.9	55.6*	2.1	81.5*	81.1*
CCN(CC)CCc1nc(-c2ccccc2)no1	-0.7	7.1	x	2.1	55.8*	-3.2	84.4*	43.0*
COc1cc(/C=C/C(=O)c2c(O)ccc3c(C)cc(=O)oc23)ccc1O	0.5	-5.8	2.5	-0.1	50.9*	10.0	61.3*	63.5*
SMILES	MBD2 DNA inh	LEDGF integ inh	RBBP9 inhibitor	UHRF1 MBD2 ctr	ABHD5 PLIN5 PPI	PRMT1 inh	ABHD5 PLIN5 conf	HNF4 counter
CCCCNC(=O)Nc1ccc2c(c1)N(C)C(=O)c1ccccc1S2	5.5	-2.7	x	-1.4	49.9*	0.1	68.1*	4.1
COc1cc(NC(=O)C/C(C)=N/NC(=O)c2cccs2)c(OC)cc1Cl	1.1	1.4	-4.2	1.3	35.6*	3.3	8.3	15.7*
COc1ccc(S[C@]2(C(=O)N3CCCC3)CC(=O)N(S(=O)(=O)c3ccc(F)cc3)[C@@H]2c2ccc(OC)cc2)cc1	3.9	-0.7	x	-1.2	x	20.3	x	x
Cc1ccc(-c2cc(C(F)F)nc(S(C)(=O)=O)n2)cc1	5.1	0.9	-2.2	0.6	24.6*	4.4	45.4*	51.3*
CCOC(=O)c1ccc(CC(=O)c2ccc(O)cc2O)o1	-1.3	1.5	-2.2	-2.5	-2.4	7.1	x	x
Cc1cc(C)c2nc(-c3ccccn3)cc(C(=O)NCc3cc(C)n(C)n3)c2c1	-6.1	-2.0	-6.2	-1.8	-2.3	1.7	x	x
O=C(CN1CCC2(CC1)OCCO2)c1ccc2cc[nH]c2c1	0.5	-1.5	-5.7	-8.8	102.0*	0.2	5.5	10.4
CCOc1ccc2nc(Cl)c(/C=C/C(=O)c3ccco3)cc2c1	10.7	2.4	-10.2	11.8	34.1*	0.1	93.4*	91.9*
CC1=CC(C)(C)Nc2ccc(OC(=O)CN3C(=O)c4ccccc4C3=O)cc21	-1.0	-1.0	5.7	-2.6	66.1*	-0.5	85.6*	79.4*
COC(=O)CC#C[C@H](C)[C@@H](NS(C)(=O)=O)C(C)(C)COCc1ccccc1	-2.4	-1.3	x	0.0	x	-0.2	x	x
COc1ccc(C(c2c(C)n(C)n(-c3ccccc3)c2=O)c2c(C)n(C)n(-c3ccccc3)c2=O)cc1OC	-4.7	2.9	x	1.5	7.3	-0.1	x	x
c1cc2c(cc1C1CCCCC1)c1c3n2CCCNC3CCC1 (configuration not stated)	0.7	2.0	-1.9	-0.4	26.7*	-1.5	13.2	0.4
COc1cccc(C2NC(=S)N(Cc3ccc(Br)cc3)C(C)=C2C(C)=O)c1 (configuration not stated)	0.7	0.1	x	0.1	x	-0.2	x	x
